One block for each compound: values may come before it. Active and inactive are the calls of the source. The rule behind the calls is not given here.
Assays:
VCaP [1] = assay: Antiproliferative activity against human VCaP cells assessed as inhibition of cell proliferation incubated for 2 weeks by crystal violet staining based analysis; type: functional; details: 336 h
In short: (§1)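 VCaP cells exposed either 24 h then washed and chased 2 weeks in compound-free medium, or continuously for 2 weeks; long-term viability visualized by crystal violet staining; IC50 calculated for each condition.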

VCaP [2] = assay: Antiproliferative activity against human VCaP cells assessed as inhibition of cell proliferation incubated for 24 hrs followed by culturing in compound-free medium for 2 weeks by crystal violet staining based analysis; type: functional; in short: as §1
DU-145 [3] = assay: Induction of massive cytoplasmic vacuolization in human RFP-labeled DU-145 cells incubated for 24 hrs; type: functional, cell-based; details: dose 100-3000 nM
In short: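 RFP-labeled DU145 cells treated 24 h (300 nM shown); vacuole area per cell quantified from images.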

DU-145 [4] = assay: Induction of massive cytoplasmic vacuolization in human RFP-labeled DU-145 cells at 300 nM incubated for 4 hrs; type: functional, cell-based
VCaP [5] = assay: Inhibition of autophagy in human VCaP cells assessed as increase in LC3A/B expression at 100 to 300 nM incubated for 4 hrs followed by culturing in compound-free medium for 72 hrs by immunoblot analysis; type: functional, cell-based; details: dose 100-300 nM
In short: (§2)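 VCaP cells treated 4 h, compounds removed, cultured 72 h in compound-free medium; whole cell lysates immunoblotted for PIKfyve, LC3A/B and GAPDH (RIPA lysis, 4–12% Bis-Tris gels, PVDF, ECL).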

[6] = molecular target: T1, von Hippel-Lindau disease tumor suppressor/1-phosphatidylinositol 3-phosphate 5-kinase (Homo sapiens) (UniProt Q9Y2I7+P40337); assay: PROTAC activity at VHL/PIKfyve in human VCaP cells assessed as induction of PIKfyve degradation at 300 nM incubated for 4 hrs followed by culturing in compound-free medium for 72 hrs by immunoblot analysis; type: cell-based; in short: as §2
[7] = molecular target: T1, von Hippel-Lindau disease tumor suppressor/1-phosphatidylinositol 3-phosphate 5-kinase (Homo sapiens); assay: PROTAC activity at VHL/PIKfyve in human PC-3 cells assessed as downregulation of PIKfyve expression at 10 to 3000 nM measured after 24 hrs by immunoblot analysis; type: cell-based; details: dose 10-3000 nM
In short: (§3)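 22RV1, LNCaP or PC3 cells given increasing concentrations for 24 h; RIPA lysates immunoblotted for PIKfyve with GAPDH loading control, ECL detection.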

VCaP [8] = assay: Inhibition of autophagy in human VCaP cells assessed as increase in LC3A/B expression at 300 nM incubated for 4 hrs followed by culturing in compound-free medium for 72 hrs by immunoblot analysis; type: functional, cell-based; in short: as §2
LTL-331R [9] = assay: Antitumor activity against human LTL-331R xenografted in CB17 mouse assessed as inhibition of tumor cell proliferation at 15 mg/kg, ip at 5 days on and 2 days off regimen for 17 days by digital caliper analysis; type: functional, organism-based; details: time 17.0 day
In short: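 LTL-331R PDX; once-daily IP dosing, 5 days on/2 days off for 17 days, vehicle 5% DMSO/95% of 40% hydroxypropyl-β-cyclodextrin; tumors measured at least twice weekly by caliper, volume (π/6)(L×W²); vehicle vs treated compared by two-tailed unpaired t test.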

LTL-331R [10] = assay: Antitumor activity against human LTL-331R xenografted in CB17 mouse assessed as induction of tumor cell death at 4 to 10 mg/kg, ip for 4 days by TUNEL assay; type: functional, organism-based; details: dose 4-10 mg/kg, time 4.0 day
In short: (§4)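 LTL-331R prostate cancer PDX; IP once daily for 3 days at 4 or 10 mg/kg in 5% DMSO/95% of 40% hydroxypropyl-β-cyclodextrin (freshly dissolved); tumors collected 24 h after last dose on day 4; whole tumor lysate immunoblotted for PIKfyve, LC3A/B, GAPDH, or TUNEL in situ cell death staining.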

[11] = molecular target: T1, von Hippel-Lindau disease tumor suppressor/1-phosphatidylinositol 3-phosphate 5-kinase (Homo sapiens); assay: PROTAC activity at VHL/PIKfyve in human VCaP cells assessed as maximal induction of PIKfyve degradation incubated for 24 hrs by immunoblot analysis relative to control; type: cell-based
In short: (§5)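 VCaP cells treated with increasing concentrations for 24 h; PIKfyve and GAPDH immunoblotted; percent remaining PIKfyve plotted to determine DC50 and Dmax.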

[12] = molecular target: T1, von Hippel-Lindau disease tumor suppressor/1-phosphatidylinositol 3-phosphate 5-kinase (Homo sapiens); assay: PROTAC activity at VHL/PIKfyve in human VCaP cells assessed as downregulation of PIKfyve expression at 300 nM measured after 4 hrs by TMT-labeled mass spectrometry; type: cell-based
In short: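 VCaP cells plated 3×10^6 per well overnight, then DMSO or 300 nM for 4 h; TMT-labeled quantitative global proteomics, mass-spec quantification of PIKfyve and lipid kinases.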

[13] = molecular target: T1, von Hippel-Lindau disease tumor suppressor/1-phosphatidylinositol 3-phosphate 5-kinase (Homo sapiens); assay: PROTAC activity at VHL/PIKfyve in human VCaP cells assessed as induction of PIKfyve degradation at 0.1 to 0.3 uM incubated for 24 hrs in presence of VHL ligand, VL285 by immunoblot analysis; type: cell-based; details: dose 0.1-0.3 µM
In short: (§6)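 VCaP cells given increasing concentrations of degrader with or without warhead 1 or VHL ligand VL285 for 24 h; immunoblot of PIKfyve and GAPDH.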

PC-3 [14] = assay: Inhibition of autophagy in human PC-3 cells assessed as increase in LC3A/B expression incubated for 24 hrs by immunoblot analysis; type: functional, cell-based; details: dose 10-3000 nM
In short: (§7)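 22RV1, LNCaP or PC3 cells (5% CO2, 37 °C) exposed to increasing concentrations for 24 h; RIPA lysates with protease/phosphatase inhibitors, 4–12% Bis-Tris SDS-PAGE, PVDF, milk block, immunoblotted for PIKfyve and autophagy markers LC3A/B and p62, ECL detection.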

VCaP [15] = assay: Antiproliferative activity against human VCaP cells assessed as inhibition of cell proliferation incubated for 4 hrs followed by culturing in compound-free medium for 2 weeks by crystal violet staining based analysis; type: functional
In short: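 VCaP cells treated 4 h, compound removed, then cultured 2 weeks in drug-free medium; long-term viability by crystal violet staining.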

Mus musculus = assay: In vivo induction of PIKfyve degradation in tumor of LTL-331R-xenografted CB17 mouse assessed as downregulation of PIKfyve expression at 4 to 10 mg/kg, ip for 4 days by western blot analysis; type: functional, organism-based; details: dose 4-10 mg/kg, time 4.0 day; in short: as §4
[16] = molecular target: T1, von Hippel-Lindau disease tumor suppressor/1-phosphatidylinositol 3-phosphate 5-kinase (Homo sapiens); assay: PROTAC activity at VHL/PIKfyve in human VCaP cells assessed as induction of PIKfyve degradation at 0.1 to 1 uM incubated for 24 hrs in presence of proteasome inhibitor, bortezomib by immunoblot analysis; type: cell-based; details: dose 0.1-1 µM
In short: (§8)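 VCaP cells treated 24 h at 0.1 and 1 µM, with or without pretreatment by 1 µM bortezomib; PIKfyve and GAPDH immunoblotted.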

[17] = molecular target: T1, von Hippel-Lindau disease tumor suppressor/1-phosphatidylinositol 3-phosphate 5-kinase (Homo sapiens); assay: PROTAC activity at VHL/PIKfyve in human VCaP cells assessed as induction of PIKfyve degradation at 0.1 to 0.3 uM incubated for 24 hrs in presence of PIKfyve inhibitor, apilimod by immunoblot analysis; type: cell-based; details: dose 0.1-0.3 µM; in short: as §6
[18] = molecular target: T1, von Hippel-Lindau disease tumor suppressor/1-phosphatidylinositol 3-phosphate 5-kinase (Homo sapiens); assay: PROTAC activity at VHL/PIKfyve in human VCaP cells assessed as induction of PIKfyve degradation at 0.1 uM incubated for 24 hrs by immunoblot analysis; type: cell-based
In short: (§9)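 VCaP cells treated 24 h at 0.1 or 1.0 µM; percent PIKfyve degradation determined by immunoblotting.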

LNCaP [19] = assay: Inhibition of autophagy in human LNCaP cells assessed as increase in p62 expression incubated for 24 hrs by immunoblot analysis; type: functional, cell-based; details: dose 10-3000 nM; in short: as §7
CWR22R [20] = assay: Inhibition of autophagy in human 22Rv1 cells assessed as increase in LC3A/B expression incubated for 24 hrs by immunoblot analysis; type: functional, cell-based; details: dose 10-3000 nM; in short: as §7
CWR22R [21] = assay: Inhibition of autophagy in human 22Rv1 cells assessed as increase in p62 expression incubated for 24 hrs by immunoblot analysis; type: functional, cell-based; details: dose 10-3000 nM; in short: as §7
LNCaP [22] = assay: Inhibition of autophagy in human LNCaP cells assessed as increase in LC3A/B expression incubated for 24 hrs by immunoblot analysis; type: functional, cell-based; details: dose 10-3000 nM; in short: as §7
[23] = molecular target: T1, von Hippel-Lindau disease tumor suppressor/1-phosphatidylinositol 3-phosphate 5-kinase (Homo sapiens); assay: PROTAC activity at VHL/PIKfyve in human VCaP cells assessed as induction of PIKfyve degradation at 1 uM incubated for 24 hrs by immunoblot analysis; type: cell-based; in short: as §9
PC-3 [24] = assay: Inhibition of autophagy in human PC-3 cells assessed as increase in p62 expression incubated for 24 hrs by immunoblot analysis; type: functional, cell-based; details: dose 10-3000 nM; in short: as §7
[25] = molecular target: T1, von Hippel-Lindau disease tumor suppressor/1-phosphatidylinositol 3-phosphate 5-kinase (Homo sapiens); assay: PROTAC activity at VHL/PIKfyve in human VCaP cells assessed as induction of PIKfyve degradation at 0.1 to 1 uM incubated for 24 hrs by immunoblot analysis; type: cell-based; details: dose 0.1-1 µM; in short: as §8
[26] = molecular target: T1, von Hippel-Lindau disease tumor suppressor/1-phosphatidylinositol 3-phosphate 5-kinase (Homo sapiens); assay: PROTAC activity at VHL/PIKfyve in human VCaP cells assessed as induction of PIKfyve degradation by measuring half life at 100 nM by immunoblot analysis; type: cell-based
[27] = molecular target: T1, von Hippel-Lindau disease tumor suppressor/1-phosphatidylinositol 3-phosphate 5-kinase (Homo sapiens); assay: PROTAC activity at VHL/PIKfyve in human VCaP cells assessed as induction of PIKfyve degradation incubated for 24 hrs by immunoblot analysis; type: cell-based; in short: as §5
[28] = molecular target: T1, von Hippel-Lindau disease tumor suppressor/1-phosphatidylinositol 3-phosphate 5-kinase (Homo sapiens); assay: PROTAC activity at VHL/PIKfyve in human 22RV1 cells assessed as downregulation of PIKfyve expression at 10 to 3000 nM measured after 24 hrs by immunoblot analysis; type: cell-based; details: dose 10-3000 nM; in short: as §3
[29] = molecular target: T1, von Hippel-Lindau disease tumor suppressor/1-phosphatidylinositol 3-phosphate 5-kinase (Homo sapiens); assay: PROTAC activity at VHL/PIKfyve in human LNCaP cells assessed as downregulation of PIKfyve expression at 10 to 3000 nM measured after 24 hrs by immunoblot analysis; type: cell-based; details: dose 10-3000 nM; in short: as §3
[30] = molecular target: T1, von Hippel-Lindau disease tumor suppressor/1-phosphatidylinositol 3-phosphate 5-kinase (Homo sapiens); assay: PROTAC activity at VHL/PIKfyve in human VCaP cells assessed as induction of PIKfyve degradation at 100 to 300 nM incubated for 4 hrs followed by culturing in compound-free medium for 72 hrs by immunoblot analysis; type: cell-based; details: dose 100-300 nM

T1 sequence (P40337 whole entry partner): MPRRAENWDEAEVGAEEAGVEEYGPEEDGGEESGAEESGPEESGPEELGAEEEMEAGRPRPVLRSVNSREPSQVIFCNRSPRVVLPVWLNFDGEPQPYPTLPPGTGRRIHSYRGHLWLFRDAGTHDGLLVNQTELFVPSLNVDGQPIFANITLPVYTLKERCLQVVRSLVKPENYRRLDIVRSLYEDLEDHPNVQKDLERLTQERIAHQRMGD
T1 sequence (Q9Y2I7 2-2098 limits assumed): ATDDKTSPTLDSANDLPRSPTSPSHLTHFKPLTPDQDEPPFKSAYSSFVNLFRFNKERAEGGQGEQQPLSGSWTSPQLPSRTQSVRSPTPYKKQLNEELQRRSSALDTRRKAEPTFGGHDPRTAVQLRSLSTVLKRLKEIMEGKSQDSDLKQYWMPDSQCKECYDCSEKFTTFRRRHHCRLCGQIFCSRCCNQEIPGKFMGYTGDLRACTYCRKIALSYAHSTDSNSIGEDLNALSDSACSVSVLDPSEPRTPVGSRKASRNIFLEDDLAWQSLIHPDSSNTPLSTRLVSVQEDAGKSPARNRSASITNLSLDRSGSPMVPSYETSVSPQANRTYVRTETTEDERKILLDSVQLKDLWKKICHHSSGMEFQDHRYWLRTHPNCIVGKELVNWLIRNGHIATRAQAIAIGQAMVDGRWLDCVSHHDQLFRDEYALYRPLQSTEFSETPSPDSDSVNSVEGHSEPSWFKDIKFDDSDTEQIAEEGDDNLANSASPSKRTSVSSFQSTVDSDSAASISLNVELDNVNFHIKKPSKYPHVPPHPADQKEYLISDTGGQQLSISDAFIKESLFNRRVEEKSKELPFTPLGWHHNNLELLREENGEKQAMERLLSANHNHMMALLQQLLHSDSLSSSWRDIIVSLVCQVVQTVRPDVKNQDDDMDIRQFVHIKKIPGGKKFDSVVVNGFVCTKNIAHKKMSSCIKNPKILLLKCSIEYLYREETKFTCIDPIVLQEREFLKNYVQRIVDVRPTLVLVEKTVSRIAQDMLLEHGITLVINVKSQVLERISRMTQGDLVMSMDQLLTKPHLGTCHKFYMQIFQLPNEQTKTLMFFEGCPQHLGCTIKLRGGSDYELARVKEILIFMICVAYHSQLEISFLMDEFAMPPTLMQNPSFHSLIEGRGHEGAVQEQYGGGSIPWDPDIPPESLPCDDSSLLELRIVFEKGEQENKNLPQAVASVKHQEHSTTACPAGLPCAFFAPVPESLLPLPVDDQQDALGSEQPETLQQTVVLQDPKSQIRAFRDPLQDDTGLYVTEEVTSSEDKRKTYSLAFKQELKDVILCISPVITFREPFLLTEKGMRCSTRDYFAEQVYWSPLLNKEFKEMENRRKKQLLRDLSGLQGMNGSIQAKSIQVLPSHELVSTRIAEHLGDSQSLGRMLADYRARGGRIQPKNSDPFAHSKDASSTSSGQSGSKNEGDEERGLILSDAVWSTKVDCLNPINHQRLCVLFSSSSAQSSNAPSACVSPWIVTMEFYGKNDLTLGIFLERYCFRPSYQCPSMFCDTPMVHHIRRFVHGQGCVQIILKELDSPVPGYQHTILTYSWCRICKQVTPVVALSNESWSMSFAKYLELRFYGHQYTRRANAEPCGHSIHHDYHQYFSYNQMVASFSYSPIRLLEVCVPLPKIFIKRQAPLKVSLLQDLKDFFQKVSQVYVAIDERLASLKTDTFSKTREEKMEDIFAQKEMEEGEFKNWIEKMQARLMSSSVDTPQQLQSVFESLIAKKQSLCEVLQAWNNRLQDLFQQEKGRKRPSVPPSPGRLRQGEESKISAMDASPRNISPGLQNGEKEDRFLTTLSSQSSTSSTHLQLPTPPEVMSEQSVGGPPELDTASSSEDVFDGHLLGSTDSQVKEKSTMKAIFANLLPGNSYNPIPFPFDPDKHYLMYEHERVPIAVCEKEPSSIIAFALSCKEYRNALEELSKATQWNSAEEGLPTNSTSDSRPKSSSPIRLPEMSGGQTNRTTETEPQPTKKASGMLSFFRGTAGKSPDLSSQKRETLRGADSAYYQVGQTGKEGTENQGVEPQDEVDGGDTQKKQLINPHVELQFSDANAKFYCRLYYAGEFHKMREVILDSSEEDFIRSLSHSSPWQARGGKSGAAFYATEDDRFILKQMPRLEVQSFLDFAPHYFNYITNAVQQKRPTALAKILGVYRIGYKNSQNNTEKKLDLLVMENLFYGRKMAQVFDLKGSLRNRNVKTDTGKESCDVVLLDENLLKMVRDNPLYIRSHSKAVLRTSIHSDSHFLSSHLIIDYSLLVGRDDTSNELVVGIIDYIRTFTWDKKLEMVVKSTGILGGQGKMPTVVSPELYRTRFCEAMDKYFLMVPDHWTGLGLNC

IC50 (VCaP [1]): 0.254 µM
IC50 (VCaP [2]): 1.19 µM
Compound: Cc1cccc(/C=N/Nc2cc(N3CCOCC3)nc(OCCc3ccccn3)n2)c1 [APILIMOD]
Activity (DU-145 [3]): Dose-Dependent Effect
Activity (DU-145 [4]): Active
inhibition (VCaP [5]): inactive

IC50 (VCaP [1]): 0.0559 µM
Activity [6]: Active
Activity [7]: Active
Activity [11]: 97.9%
IC50 (VCaP [2]): 0.522 µM
Activity [12]: Active
Activity [13]: inactive
IC50 (VCaP [15]): 1.2 µM
Activity [16]: inactive
Activity [17]: inactive
Activity [18]: 97%
Activity [23]: 91%
Activity [25]: Active
T1/2 [26]: 1.5 h
Activity [27]: Dose-Dependent Effect
Activity [28]: Active
Activity [29]: Active
Compound: Cc1cccc(/C=N/Nc2cc(N3CCOCC3)nc(OCCc3ccc(NC(=O)CCCCC(=O)N[C@H](C(=O)N4C[C@H](O)C[C@H]4C(=O)NCc4ccc(-c5scnc5C)cc4)C(C)(C)C)cc3)n2)c1
inhibition (VCaP [8]): Active
Activity (LTL-331R [9]): Active
Activity (LTL-331R [10]): Active
Activity (DU-145 [3]): Dose-Dependent Effect
inhibition (PC-3 [14]): Dose-Dependent Effect
Activity (DU-145 [4]): Active
Activity (Mus musculus): Active
inhibition (LNCaP [19]): Dose-Dependent Effect
inhibition (CWR22R [20]): Dose-Dependent Effect
inhibition (CWR22R [21]): Dose-Dependent Effect
inhibition (LNCaP [22]): Dose-Dependent Effect
inhibition (PC-3 [24]): Dose-Dependent Effect

IC50 (VCaP [15]): > 3 µM
Activity [18]: 0%
Activity [23]: 0%
Activity [30]: inactive
Compound: Cc1cccc(/C=N/Nc2cc(N3CCOCC3)nc(OCCc3ccc(NC(=O)CCCCC(=O)N[C@H](C(=O)N4C[C@@H](O)C[C@H]4C(=O)NCc4ccc(-c5scnc5C)cc4)C(C)(C)C)cc3)n2)c1
Activity (DU-145 [4]): Active
inhibition (VCaP [5]): inactive

Activity [18]: 72%
Activity [23]: 32%
Compound: Cc1cccc(/C=N/Nc2cc(N3CCOCC3)nc(OCCNC(=O)CCCCCCCCCC(=O)N[C@H](C(=O)N3C[C@H](O)C[C@H]3C(=O)NCc3ccc(-c4scnc4C)cc3)C(C)(C)C)n2)c1

Activity [18]: 90%
Activity [23]: 75%
Compound: Cc1cccc(/C=N/Nc2cc(N3CCOCC3)nc(OCCc3ccc(NC(=O)CCCCCC(=O)N[C@H](C(=O)N4C[C@H](O)C[C@H]4C(=O)NCc4ccc(-c5scnc5C)cc4)C(C)(C)C)cc3)n2)c1

Activity [18]: 84%
Activity [23]: 92%
Compound: Cc1cccc(/C=N/Nc2cc(N3CCOCC3)nc(OCCc3ccc(NC(=O)CCCCCCCC(=O)N[C@H](C(=O)N4C[C@H](O)C[C@H]4C(=O)NCc4ccc(-c5scnc5C)cc4)C(C)(C)C)cc3)n2)c1

From ChEMBL document CHEMBL5321284, “Discovery of a First-in-Class Degrader for the Lipid Kinase PIKfyve” (J Med Chem, 2023)
